ChEMBL document CHEMBL1157353, “Synthesis and biological evaluation of (-)- and (+)-debromoflustramine B and its analogues as selective butyrylcholinesterase inhibitors” (J Med Chem, 2008)
Active and inactive are the calls of the source. No cut-off for these calls is given here.

How the values were obtained:
Cholinesterase [1] = target: T1, Cholinesterase (Homo sapiens, UniProt P06276); test: Inhibition of human plasma BChE after 20 mins by Ellman's method; type: cell-free
Procedure, shortened: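 Human plasma BChE, Ellman method, in 0.1 M phosphate buffer pH 8.0 with 340 µM butyrylthiocholine iodide. Compounds were preincubated with enzyme for 20 min at 37 °C before substrate was added, and an enzyme-free blank corrected for nonenzymatic hydrolysis. Compounds were screened at 1 mM; those giving >30% inhibition were run at nine concentrations (10-3–10-7 M), three times in triplicate. IC50 came from probit-transformed % activity versus log concentration.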

Cholinesterase [2] = target: T1, Cholinesterase; test: Inhibition of human plasma BChE at <10000 uM after 20 mins by Ellman's method; type: cell-free

T1 sequence (P06276 whole entry): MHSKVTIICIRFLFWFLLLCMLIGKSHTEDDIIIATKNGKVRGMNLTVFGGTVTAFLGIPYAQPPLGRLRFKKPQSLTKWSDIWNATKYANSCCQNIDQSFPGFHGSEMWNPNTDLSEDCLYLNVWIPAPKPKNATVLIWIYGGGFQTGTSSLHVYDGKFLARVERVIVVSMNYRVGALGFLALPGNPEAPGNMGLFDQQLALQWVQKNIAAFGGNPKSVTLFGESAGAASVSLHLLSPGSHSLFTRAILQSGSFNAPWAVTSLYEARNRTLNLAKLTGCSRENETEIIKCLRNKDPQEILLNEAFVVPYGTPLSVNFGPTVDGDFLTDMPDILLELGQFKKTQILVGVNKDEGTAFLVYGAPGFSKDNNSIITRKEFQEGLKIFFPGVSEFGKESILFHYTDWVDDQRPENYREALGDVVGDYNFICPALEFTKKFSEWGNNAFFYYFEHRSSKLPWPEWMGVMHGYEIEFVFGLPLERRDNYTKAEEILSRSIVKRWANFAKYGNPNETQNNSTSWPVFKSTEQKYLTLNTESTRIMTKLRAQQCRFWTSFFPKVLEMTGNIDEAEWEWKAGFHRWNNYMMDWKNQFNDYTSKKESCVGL

| Structure (SMILES) | IC50 (Cholinesterase [1]) [µM] | Activity (Cholinesterase [2]) |
| --- | --- | --- |
| CC(C)=CCC12CCN(C)C1N(Cc1ccccc1)c1ccccc12 (configuration not stated) | 10 |  |
| COc1ccc2c(c1)C1(CC=C(C)C)CCN(Cc3ccccc3)C1N2CC=C(C)C (configuration not stated) | 50 |  |
| COc1ccc2c(c1)C1(CC=C(C)C)CCN(Cc3ccccc3)C1N2Cc1ccccc1 (configuration not stated) |  | inactive |
| CC(C)=CCN1c2ccccc2C2(CC=C(C)C)CCN(Cc3ccccc3)C12 (configuration not stated) |  | inactive |
| CN1CCC2(Cc3ccccc3)c3ccccc3N(Cc3ccccc3)C12 (configuration not stated) | 22.1 |  |
| CCN1c2ccccc2C2(CC)CCN(C)C12 (configuration not stated) |  | inactive |
| COc1ccc2c(c1)C1(Cc3ccccc3)CCN(Cc3ccccc3)C1N2Cc1ccccc1 (configuration not stated) |  | inactive |
| COc1ccc2c(c1)C1(Cc3ccccc3)CCN(C)C1N2Cc1ccccc1 (configuration not stated) | 5.89 |  |
| CN1CCC2(Cc3ccncc3)c3ccccc3N(Cc3ccncc3)C12 (configuration not stated) |  | inactive |
| CC(C)=CCN1c2ccccc2C2(CC=C(C)C)CCNC12 (configuration not stated) [DEMETHYLDEBROMOFLUSTRAMINE B] | 0.26 |  |
| CC(C)=CCC12CCN(C)C1N(C)c1ccccc12 (configuration not stated) |  | inactive |
| CC(C)=CCN1c2ccccc2[C@]2(CC=C(C)C)CCN(C)[C@H]12 [(-)-DEBROMOFLUSTRAMINE B] | 1.37 | inactive |
| CC(C)=CCN1CCC2(CC=C(C)C)c3ccccc3N(CC=C(C)C)C12 (configuration not stated) | 1.72 |  |
| CC(C)=CCN1c2ccccc2[C@@]2(CC=C(C)C)CCN(C)[C@@H]12 [(+)-DEBROMOFLUSTRAMINE B] | 10300 |  |
| CN1CCC2(Cc3ccncc3)c3ccccc3N(Cc3ccccc3)C12 (configuration not stated) |  | inactive |
| CN1CCC2(C)c3ccccc3N(C)C12 (configuration not stated) |  | inactive |
| COc1ccc2c(c1)C1(CC=C(C)C)CCN(C)C1N2Cc1ccccc1 (configuration not stated) | 7.54 |  |
| CC(C)=CCN1c2ccccc2C2(CC=C(C)C)CCN(C)C12 (racemic) [(+/-)-DEBROMOFLUSTRAMINE B] | 2.59 |  |
| COc1ccc2c(c1)C1(CC=C(C)C)CCN(C)C1N2CC=C(C)C (configuration not stated) | 4.59 |  |
| CC(C)CCN1c2ccccc2C2(CCC(C)C)CCN(C)C12 (configuration not stated) |  | inactive |
| CCCN1c2ccccc2C2(CCC)CCN(C)C12 (configuration not stated) |  | inactive |
